RGS4 pot = potentiators or activators of RGS4; HEK293 M3R/inducible RGS4, carbachol calcium flux Fluo4; hits give low values; B-score at 10 µM; 310,000 tested, 0.92% active; AID 463111;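 active = B-score of the integrated calcium signal more than 4 SD below the library mean, with starting fluorescence not abnormally high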;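 note: negative B-score means reduced calcium response which marks RGS4 activation or potentiation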
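System: HEK293 FlpIn-TREx cells, stable M3R, doxycycline-inducible RGS4. Timing: overnight RGS4 induction, 30 min dye load 37 °C, 20 min compound RT. Also added: carbachol, ECmax concentration. Measured by: Fluo4 fluorescence kinetic imaging of calcium. Evaluation: integrated calcium ratio converted to B score.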
MrgX1 antag = human MrgX1 receptor antagonism, primary screen; Q96LB2; MRGX1-HEK293 calcium flux, Fluo-4, BAM8-22 antagonism; hits give low values; B-score at 10 µM; 310,000 tested, 1.3% active;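 active = calcium-response B-score plate-corrected more than 3 library SD below zero, starting fluorescence within 5 deviations, no agonist response on first addition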;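 note: peak minus trough fluorescence over baseline after final BAM8-22 challenge near maximal dose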
Target sequence (Q96LB2 whole entry, looked up): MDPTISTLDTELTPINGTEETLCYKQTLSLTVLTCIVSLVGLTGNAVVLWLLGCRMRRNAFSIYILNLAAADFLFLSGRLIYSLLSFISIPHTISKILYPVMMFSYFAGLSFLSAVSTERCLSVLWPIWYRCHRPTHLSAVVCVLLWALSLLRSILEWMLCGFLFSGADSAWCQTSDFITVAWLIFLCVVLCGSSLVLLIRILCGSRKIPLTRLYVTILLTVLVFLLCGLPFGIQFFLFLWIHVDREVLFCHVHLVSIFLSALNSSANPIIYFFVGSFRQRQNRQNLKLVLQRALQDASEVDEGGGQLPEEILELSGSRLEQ
RGS4 inh = inhibitors of human RGS4; HEK293 M3R/RGS4 inducible, Fluo-4 calcium flux; hits give high values; triggered by carbachol at its EC20; 310,000 tested, 0.45% active; B-score at 10 µM;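 active = B-score, a plate-corrected calcium signal, over three deviations above library mean, with baseline fluorescence within five deviations of library mean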;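 note: RGS4 expression induced by doxycycline in cells with stable M3 receptor; B-score is computed from the integrated fluorescence ratio over baseline after carbachol; higher B-score means a larger calcium signal and so more RGS4 inhibition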
Target sequence (P49798 whole entry, looked up): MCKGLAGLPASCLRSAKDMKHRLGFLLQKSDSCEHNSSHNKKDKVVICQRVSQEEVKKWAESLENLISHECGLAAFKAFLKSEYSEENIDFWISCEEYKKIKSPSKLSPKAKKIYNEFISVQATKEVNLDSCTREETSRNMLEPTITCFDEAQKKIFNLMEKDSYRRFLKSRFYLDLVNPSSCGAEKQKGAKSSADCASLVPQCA
MrgX1 ag = human MrgX1 receptor agonism, primary screen. 310,000 tested, 0.44% active. MrgX1-HEK293 cells, Fluo-4 calcium fluorescence, agonist mode; hits give high values. Q96LB2. B-score at 10 µM;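 active = calcium response B-score plate-corrected fluorescence ratio at least 3 library SD, with starting fluorescence B-score inside 5 SD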
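Test system: HEK293 cells stably expressing human MrgX1 receptor; Input: fifteen thousand cells per well; Dosing: compound delivered in addition one of three; Schedule: overnight seeding, then 1 h dark dye loading; Technique: Fluo-4 NW calcium fluorescence; Measure: B-scored fluorescence response ratio; Controls: positive and negative controls per plate.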
MrgX1 PAM = allosterically activates human MrgX1 receptor signaling; Q96LB2; MrgX1-HEK293, Fluo-4 calcium flux, FDSS; hits give high values; B-score at 10 µM; 310,000 tested, 0.63% active; AID 588675;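 active = plate-corrected calcium response at least 3 library SD above typical, normal starting fluorescence, not activating the receptor alone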;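 note: compound read alongside a low EC10 to EC30 dose of BAM8-22 agonist; peak minus trough fluorescence over baseline measured at the second addition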
* marks the source's active call; other numbers are inactive results; i = inactive; . = no result given. Shown are actives, neighbours in structure and some others; about 3.5% of the full set was active somewhere.

SMILES | RGS4 pot | MrgX1 antag | RGS4 inh | MrgX1 ag | MrgX1 PAM
O=S(=O)(NCCc1ccccc1)c1ccc(Cl)nc1 | i | i | i | i | i
CCOc1ccccc1NC1=C(Cl)C(=O)N(c2ccc(OC)cc2)C1=O | i | i | i | i | 7.9*
CCOCCCNS(=O)(=O)c1ccc(-n2cnnn2)c(OC)c1 | i | i | i | i | i
CCn1cc(C(=O)NC2CC(C)(C)Cc3c2cnn3-c2cccc(F)c2)cn1 (configuration not stated) | i | i | i | i | i
CC(CCCN(C)C)C(Cc1ccccc1)c1ccccc1 (configuration not stated) | -7.8* | i | i | i | i
Cn1c(C2=C(O)CN(Cc3ccccc3)C2=N)nc2ccccc21 | i | i | i | i | i
CC(NC(=O)CN(C)CC(=O)Nc1ccc(Cl)c(C(F)(F)F)c1)c1ccccc1 (configuration not stated) | i | i | i | i | i
Oc1cccc(-c2nc3ccccc3s2)c1 | i | i | i | i | i
O=C1c2ccccc2NC(c2cccc([N+](=O)[O-])c2)N1CCc1ccccc1 (configuration not stated) | i | i | i | i | 15*
O=C(Nc1ccc(Br)cc1)Nc1ccccc1Cl | i | i | i | i | i
Cc1cccc(C)c1OCC(=O)NNC(=S)NC(=O)C1CC1 | i | i | i | 63* | i
O=C(Cc1ccccc1)NNC(=S)NC(=O)c1cccs1 | i | i | i | 60* | i
COc1cc(C(=O)N/N=C/c2ccc(OC(=O)c3ccccc3Cl)c(OC)c2)ccc1O | -9.9* | -4.6* | i | i | i
CCOC(=O)/C(=N/Nc1ccc(C)cc1)S(=O)(=O)c1ccc(Cl)cc1 | -8* | i | i | i | i
CC(C)NC(=O)c1ccc2c(=O)n(C3CCCC3)c(=S)[nH]c2c1 | i | i | i | i | i
CC(C)(C)NC(=O)C1CCN(S(=O)(=O)c2cccc(C(F)(F)F)c2)CC1 | i | i | i | i | i
CC1=C(C#N)c2nc(N)c(C#N)c(C)c2/C1=C\c1ccc(C)cc1 | i | -5.9* | i | i | i
O=C(/C=C/c1ccccc1)c1ccccn1 | i | i | i | 39* | i
Cc1ccc(NS(=O)(=O)c2cccc(C(=O)NNC(=O)c3cccn3C)c2)c(C)c1 | i | -6.7* | i | i | i
COc1ccc(N2CCN(C(c3ccccc3)c3nnnn3Cc3ccc(F)cc3)CC2)cc1 (configuration not stated) | i | i | i | i | i
CCCCCCc1cc2cc(C(=O)OCC)c(=O)oc2cc1O | i | -7.3* | i | i | i
COCCCN(C(=O)CC1OC(=O)c2ccccc21)c1c(N)n(Cc2ccccc2)c(=O)[nH]c1=O (configuration not stated) | i | i | i | i | i
Cc1cc(C)n(CCN(C)c2nc3nonc3nc2NC2CC2)n1 | i | i | i | i | i
O=C(COc1ccccc1)NNC(=S)NC(=O)c1ccc(Cl)cc1Cl | i | i | i | 98* | i
CC(=O)C(C(C)=O)c1cc(NS(=O)(=O)c2ccccc2)ccc1NS(=O)(=O)c1ccccc1 | i | i | i | i | 13*
SMILES | RGS4 pot | MrgX1 antag | RGS4 inh | MrgX1 ag | MrgX1 PAM
CC(=O)c1cc(CN2CCN(C3CCN(C(C)C)CC3)C(CCO)C2)cs1 (configuration not stated) | i | i | i | i | i
CC(C)Oc1cccc(C(=O)C2CCCN(C(=O)CCn3cnnn3)C2)c1 (configuration not stated) | i | i | i | i | i
O=C1NC(=S)N/C1=C/c1cc([N+](=O)[O-])ccc1O | i | i | i | i | 12*
O=C(COC(=O)c1cnccn1)Nc1ncc(Cl)cc1Cl | i | i | i | i | i
O=C(c1cccc(C(=O)N(c2ccccn2)C2CCCCC2)c1)N(c1ccccn1)C1CCCCC1 | i | -6.8* | i | i | i
CC(=O)N1CCSc2ccc(S(=O)(=O)NCCc3cccc(C)c3)cc21 | i | i | i | i | i
COc1cc(/C=N/Nc2nc(-c3ccc(S(=O)(=O)N(C)C)cc3)cs2)ccc1O | -7.4* | i | i | i | i
O=C(NC(C(=O)N/N=C/c1ccncc1)c1n[nH]c(=O)c2ccccc12)c1ccccc1 (configuration not stated) | i | i | i | i | i
CC(=O)n1cc(N(C(=O)CCl)c2ccc(C)cc2)c2ccccc21 | -7.2* | i | i | i | i
N#C/C(=C\c1ccc[nH]1)C(=O)NCC1CCCO1 (configuration not stated) | i | i | i | i | 7.8*
Cc1ccc(S(=O)(=O)CCC(=O)OCC(=O)N(Cc2ccccc2)C(C)C)cc1 | i | i | i | i | i
Cn1nc(C(=O)OCc2ccc(Br)cc2F)c2ccccc2c1=O | i | i | i | i | i
Cc1cccc(-n2ncc3c(NCc4ccc5c(c4)OCO5)ncnc32)c1 | i | i | i | i | i
COc1ccccc1N1CCN(C2CCC(C)CC2)CC1 (configuration not stated) | i | i | i | i | i
CCOc1ccc(CCNC(=O)COC(=O)Cn2nc(C)c([N+](=O)[O-])c2C)cc1OCC | i | i | i | i | i
N#CCSc1n[nH]c2nc3c(c(=O)n12)C1(CCCCC1)Cc1ccccc1-3 | i | i | i | i | i
COc1cc([N+](=O)[O-])ccc1NC(=O)COC(=O)C=C(C)C | i | i | i | i | i
COc1ccc2[nH]c3c(NCCCOC(C)C)ncnc3c2c1 | -7.4* | i | i | i | i
CCn1cc(C(=O)NCCCN2CCCC(C)C2)c(=O)c2cc(S(=O)(=O)N3CCc4ccccc4C3)ccc21 (configuration not stated) | -7.2* | i | i | i | i
CCCCCCc1nc2ccccc2c(=O)n1N | i | i | i | i | 9.1*
COc1ccc(OCC(=O)Nc2c(C(=O)N(CCN(C)C)Cc3ccco3)oc3ccccc23)cc1 | i | -5.1* | i | i | i
c1ccc(-c2c(-c3ccccc3)n(Cc3ccco3)c3ncnc(NCCCn4ccnc4)c23)cc1 | -8.5* | i | i | i | i
CC1CCCCN1C(=O)CSc1nc(C2CC2)nc2c1cnn2-c1ccccc1 (configuration not stated) | -7* | i | i | i | i
CCOC(=O)c1ccc(NC(=O)COc2ccc(CNC3CCCCC3)cc2OC)cc1 | -7.5* | i | i | i | i
